Source: ChEMBL document CHEMBL4028856, “Discovery of Small Molecules Targeting the Synergy of Cardiac Transcription Factors GATA4 and NKX2-5” (J Med Chem, 2017)
Active and inactive are the calls of the source. The calls are words filed in the database; no cut-off is given here.

Columns and labels:
[1] = target: Transcription factor GATA-4 (Mus musculus) (UniProt Q08369); assay: Inhibition of binding of mouse GATA4 to [32P]-double stranded oligonucleotide expressed in African green monkey COS-1 cells at 50 uM preincubated for 10 mins followed by [32P]-double stranded oligonucleotide addition measured after 20 mins by EMSA method; assay type: cell-based
How it was run: (§1)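 Nuclear extracts from COS-1 cells transfected with pMT2-GATA4 or pMT2-NKX2-5 (harvested 48 h) preincubated 10 min with 50 μM compound, then 20 min with 32P-labeled GATA4- or NKX2-5-site probe; native 5% PAGE, phosphorimager quantitation; antibody supershift controls; mean ± SD, n = 3–5.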

[2] = target: T1, GATA4/NKX2-5 (Mus musculus) (UniProt Q08369+P42582); details: 10 uM
[3] = target: Homeobox protein Nkx-2.5 (Mus musculus) (UniProt P42582); assay: Inhibition of binding of mouse NKX2-5 to [32P]-double stranded oligonucleotide expressed in African green monkey COS-1 cells at 50 uM preincubated for 10 mins followed by [32P]-double stranded oligonucleotide addition measured after 20 mins by EMSA method; assay type: cell-based; how it was run: as §1
[4] = target: GATA4/NKX2-5 (Mus musculus, UniProt P42582+Q08369); assay: Inhibition of mouse GATA4/NKX2-5 transcriptional synergy expressed in African green monkey COS-1 cells measured after 30 hrs by dual luciferase reporter gene assay; assay type: cell-based
How it was run: (§2)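 COS-1 cells co-transfected (Fugene 6, DNA:reagent 1:3) with p3xNKE-luc, Renilla pRL-TKd238 control, and pMT2-GATA4, pMT2-NKX2-5, both, or empty pMT2; DNA balanced with pMT2. Compounds added 6 h post-transfection in 0.1% DMSO, medium renewed at 24 h, lysis at 30 h. Dual-luciferase read-out, firefly/Renilla normalized to vehicle; duplicate wells.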

[5] = Drug level in embryoid body differentiation medium treated with N-[4-(Diethylamino)phenyl]-5-methyl-3-phenylisoxazole-4-carboxamide at 3 to 5 uM measured after 10 days by HPLC/MS method
How it was run: (§3)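 Mouse embryonic stem cells exposed 5 and 10 days to 3 or 5 μM, with DMSO and EB differentiation medium blanks. Medium extracted with chloroform; cells pelleted, saline-washed twice, sonicated in chloroform. UPLC-ESI(+)-QTOF/MS, BEH C18, 0.1% formic acid water/acetonitrile gradient 7–80% B over 5 min, 0.6 mL/min, 40 °C.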

[6] = Drug level in mouse embryonic stem cells treated with N-[4-(Diethylamino)phenyl]-5-methyl-3-phenylisoxazole-4-carboxamide at 3 to 5 uM measured after 10 days by HPLC/MS method; assay type: ADME, cell-based; details: embryonic stem cell, 240 h; how it was run: as §3
[7] = target: Fibroblast growth factor receptor 3 (Homo sapiens) (UniProt P22607); assay: Inhibiton of human FGFR3 at 30 uM
How it was run: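 48-kinase profiling panel; compounds tested at 30 μM in duplicate.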

[8] = Induction of necrosis in endothelin-1 induced neonatal rat ventricular cardiomyocytes assessed as release of adenylate kinase at 50 uM measured after 24 hrs by bioluminescence assay; assay type: cell-based; details: cardiac muscle cell
How it was run: (§4)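 Neonatal rat cardiomyocytes treated 24 h at 50 μM; adenylate kinase released into medium measured by ToxiLight bioluminescence on a luminometer; relative to vehicle, mean ± SD, n = 3.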

[9] = Induction of aggregation of compound at 3 to 30 uM by nephalometric method
[10] = Induction of apoptosis in endothelin-1 induced neonatal rat ventricular cardiomyocytes at 50 uM measured after 24 hrs by TUNEL assay; assay type: cell-based; details: cardiac muscle cell
How it was run: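 Neonatal rat cardiomyocytes on 8-well chamber slides treated 24 h at 50 μM; apoptotic cells detected by TUNEL with peroxidase in situ kit.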

[11] = Induction of necrosis in neonatal rat ventricular cardiomyocytes assessed as release of adenylate kinase at 50 uM measured after 24 hrs by bioluminescence assay; assay type: cell-based; details: cardiac muscle cell; how it was run: as §4
[12] = target: Transcription factor GATA-4 (Mus musculus) (UniProt Q08369); assay: Inhibition of mouse GATA4-driven transactivation of luciferase reporter construct containing BNP minimal promoter with tandem GATA-site on -90 bp expressed in African green monkey COS-1 cells after 30 hrs by luminometer; assay type: cell-based
How it was run: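 COS-1 cells co-transfected with firefly luciferase driven by BNP minimal or −90 bp BNP promoter, Renilla pRL-TKd238, and pMT2-GATA4 or empty pMT2. Compounds added 6 h post-transfection in 0.1% DMSO, refreshed with medium at 24 h; lysis at 30 h; dual-luciferase, firefly/Renilla normalized to vehicle; triplicate wells.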

[13] = target: T2, GATA4/NKX2-5 (Rattus norvegicus) (UniProt P46152+O35767); assay: Activation of GATA4/NKX2-5 interaction in neonatal rat ventricular cardiomyocytes assessed as increase in basal mRNA level of ANP at 100 uM after 24 hrs by real-time PCR analysis relative to control
How it was run: (§5)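 Neonatal rat ventricular myocytes (2–4-day-old Sprague-Dawley or Wistar), preplated, seeded on 6-well plates, moved to complete serum-free medium next day and cultured 24 h. Compounds (10–100 μM) added 1 h before 100 nM endothelin-1 or none; ANP and BNP mRNA quantified by RT-PCR at 24 h, normalized to 18S RNA, relative to vehicle; mean ± SD, n = 3–6.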

[14] = target: Transcription factor GATA-4 (Rattus norvegicus) (UniProt P46152); assay: Inhibition of binding of GATA4 to [32P]-double stranded oligonucleotide in neonatal rat ventricular cardiomyocytes at 50 uM measured after 24 hrs by EMSA method
How it was run: (§6)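 Neonatal rat cardiomyocytes treated 24 h with 50 μM; nuclear extracts incubated 20 min with [α-32P]dCTP Klenow-labeled GATA4- or NKX2-5-site oligonucleotide in HEPES/NaCl/KCl/MgCl2 buffer with poly(dI-dC); 5% native PAGE, phosphorimager; supershift with anti-GATA4/NKX2-5; relative to vehicle, mean ± SD, n = 3–5.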

[15] = Induction of aggregation of compounds at 100 uM by nephalometric method
[16] = target: T1, GATA4/NKX2-5 (Mus musculus); assay: Inhibition of mouse GATA4/NKX2-5 transcriptional synergy expressed in African green monkey COS-1 cells at 50 uM measured after 30 hrs by dual luciferase reporter gene assay; assay type: cell-based; how it was run: as §2
[17] = target: T2, GATA4/NKX2-5 (Rattus norvegicus); assay: Activation of GATA4/NKX2-5 interaction in neonatal rat ventricular cardiomyocytes assessed as increase in basal mRNA level of BNP at 100 uM after 24 hrs by real-time PCR analysis relative to control; how it was run: as §5
[18] = target: Homeobox protein Nkx-2.5 (Rattus norvegicus) (UniProt O35767); assay: Inhibition of binding of NKX2-5 to [32P]-double stranded oligonucleotide in neonatal rat ventricular cardiomyocytes at 50 uM measured after 24 hrs by EMSA method; how it was run: as §6
Homeobox protein Nkx-2.5 (Rattus norvegicus), sequence (O35767 whole entry): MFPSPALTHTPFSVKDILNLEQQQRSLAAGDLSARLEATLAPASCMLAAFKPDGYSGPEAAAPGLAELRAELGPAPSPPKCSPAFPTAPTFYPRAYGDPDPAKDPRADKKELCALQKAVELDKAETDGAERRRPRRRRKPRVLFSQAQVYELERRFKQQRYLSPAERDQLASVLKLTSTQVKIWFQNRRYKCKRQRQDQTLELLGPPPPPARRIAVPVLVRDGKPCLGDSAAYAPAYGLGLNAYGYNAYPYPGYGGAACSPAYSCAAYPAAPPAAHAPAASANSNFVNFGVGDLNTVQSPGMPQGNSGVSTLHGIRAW

Transcription factor GATA-4 (Mus musculus), sequence (Q08369 whole entry): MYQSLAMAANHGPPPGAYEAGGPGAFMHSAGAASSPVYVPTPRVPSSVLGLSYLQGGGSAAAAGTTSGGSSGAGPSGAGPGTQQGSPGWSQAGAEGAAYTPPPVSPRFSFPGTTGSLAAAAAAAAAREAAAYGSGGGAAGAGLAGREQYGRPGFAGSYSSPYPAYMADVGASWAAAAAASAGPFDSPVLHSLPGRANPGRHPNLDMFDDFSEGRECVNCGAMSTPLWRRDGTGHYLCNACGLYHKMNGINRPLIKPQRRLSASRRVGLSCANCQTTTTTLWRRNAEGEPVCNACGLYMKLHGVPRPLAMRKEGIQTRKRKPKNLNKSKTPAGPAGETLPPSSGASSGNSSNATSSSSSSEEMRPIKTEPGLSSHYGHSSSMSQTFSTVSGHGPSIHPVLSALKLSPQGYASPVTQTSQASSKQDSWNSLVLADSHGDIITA
GATA4/NKX2-5, sequence (Q08369 whole entry): as above
GATA4/NKX2-5, sequence (P42582 whole entry): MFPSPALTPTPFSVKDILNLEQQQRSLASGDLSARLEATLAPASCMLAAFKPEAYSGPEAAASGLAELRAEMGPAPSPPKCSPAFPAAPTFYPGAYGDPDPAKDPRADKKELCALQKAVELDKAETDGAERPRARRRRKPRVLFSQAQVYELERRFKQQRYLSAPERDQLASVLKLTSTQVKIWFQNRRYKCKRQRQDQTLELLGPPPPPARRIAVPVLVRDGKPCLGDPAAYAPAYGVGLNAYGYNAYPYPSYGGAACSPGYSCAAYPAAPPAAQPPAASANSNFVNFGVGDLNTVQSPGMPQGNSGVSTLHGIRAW
Homeobox protein Nkx-2.5 (Mus musculus), sequence (P42582 whole entry): as above
Transcription factor GATA-4 (Rattus norvegicus), sequence (P46152 whole entry): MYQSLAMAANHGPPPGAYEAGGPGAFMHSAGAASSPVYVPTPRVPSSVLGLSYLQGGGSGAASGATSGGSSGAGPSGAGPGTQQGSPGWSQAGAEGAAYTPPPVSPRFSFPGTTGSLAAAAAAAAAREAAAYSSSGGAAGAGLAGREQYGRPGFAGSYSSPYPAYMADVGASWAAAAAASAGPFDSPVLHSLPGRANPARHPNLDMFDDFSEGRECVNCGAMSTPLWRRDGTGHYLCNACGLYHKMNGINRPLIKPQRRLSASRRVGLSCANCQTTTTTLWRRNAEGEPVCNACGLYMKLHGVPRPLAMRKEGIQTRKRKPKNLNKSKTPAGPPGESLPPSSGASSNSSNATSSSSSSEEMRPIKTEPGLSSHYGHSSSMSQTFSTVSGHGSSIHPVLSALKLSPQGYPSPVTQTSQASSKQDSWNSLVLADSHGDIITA
Fibroblast growth factor receptor 3 (Homo sapiens), sequence (P22607 23-806 limits assumed): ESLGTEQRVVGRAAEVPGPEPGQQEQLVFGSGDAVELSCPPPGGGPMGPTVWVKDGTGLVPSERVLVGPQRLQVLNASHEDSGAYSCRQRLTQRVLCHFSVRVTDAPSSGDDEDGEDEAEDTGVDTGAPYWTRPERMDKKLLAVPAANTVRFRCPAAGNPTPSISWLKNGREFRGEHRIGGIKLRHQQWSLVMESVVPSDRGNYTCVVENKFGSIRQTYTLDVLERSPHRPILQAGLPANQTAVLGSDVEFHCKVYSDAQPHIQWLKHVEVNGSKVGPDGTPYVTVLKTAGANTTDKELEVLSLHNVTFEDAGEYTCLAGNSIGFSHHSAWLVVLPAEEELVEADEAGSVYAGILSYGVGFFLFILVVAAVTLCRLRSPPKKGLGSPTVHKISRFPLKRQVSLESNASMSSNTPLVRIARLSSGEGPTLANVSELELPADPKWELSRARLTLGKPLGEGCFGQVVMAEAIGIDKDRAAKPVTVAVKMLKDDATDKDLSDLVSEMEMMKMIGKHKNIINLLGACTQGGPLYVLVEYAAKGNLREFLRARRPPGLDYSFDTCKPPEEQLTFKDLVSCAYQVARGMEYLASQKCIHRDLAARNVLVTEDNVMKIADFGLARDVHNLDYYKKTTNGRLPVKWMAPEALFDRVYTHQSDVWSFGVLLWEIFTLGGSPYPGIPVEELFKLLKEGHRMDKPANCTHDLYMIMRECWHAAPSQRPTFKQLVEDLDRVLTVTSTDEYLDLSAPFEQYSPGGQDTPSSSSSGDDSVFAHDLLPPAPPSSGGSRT

| inhibition [1] | inhibition [2] | inhibition [3] | IC50 [4] | Drug metabolism [6] | inhibition [7] | inhibition [12] | fold change (FC) [13] | inhibition [14] | inhibition [16] | fold change (FC) [17] | inhibition [18] | Structure (SMILES) | Drug metabolism [5] | Activity [8] | Activity [9] | Activity [10] | Activity [11] | Activity [15] |
| --- | --- | --- | --- | --- | --- | --- | --- | --- | --- | --- | --- | --- | --- | --- | --- | --- | --- | --- |
| Active | Active | inactive | 5 µM | – | – | – | – | – | – | – | – | CC(C)COC(=O)c1ccc(NC(=O)c2ccncc2)cc1 | – | – | – | – | – | – |
| – | – | – | > 50 µM | Metabolite_Detected | – | – | – | – | – | – | – | CCNc1ccc(NC(=O)c2c(-c3ccccc3)noc2C)cc1 | Metabolite detected | – | – | – | – | – |
| inactive | – | Active | 10 µM | – | 55% | Active | 8.6 | 37% | Active | 4.9 | 29% | CCCOc1ccc(/C=N/n2c(S)nnc2-c2ccncc2)cc1 | – | Non-Toxic | inactive | Non-Toxic | Non-Toxic | Active |
